# SIRT5 inh – sirtuin-5 (human) deacylase inhibition | Purified SirT5, succinyl-peptide AMC, trypsin-coupled fluorescence | inhibition, % at 15 µM | actives 1.1% (n = 330,000) | AID 652115; in the data active means inhibition above about 15%
# Target sequence (Q9NXA8 whole entry, looked up): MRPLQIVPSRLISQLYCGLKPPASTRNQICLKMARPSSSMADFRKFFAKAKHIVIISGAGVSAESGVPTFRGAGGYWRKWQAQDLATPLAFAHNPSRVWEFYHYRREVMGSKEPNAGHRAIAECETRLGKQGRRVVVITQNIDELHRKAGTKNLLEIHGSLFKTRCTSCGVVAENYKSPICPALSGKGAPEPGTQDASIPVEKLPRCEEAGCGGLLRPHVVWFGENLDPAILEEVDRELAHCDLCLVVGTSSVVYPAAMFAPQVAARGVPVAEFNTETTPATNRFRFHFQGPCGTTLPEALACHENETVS
# Statin myotox sup – suppressors of simvastatin-induced myotoxicity in C2C12 myotubes; ATP luminescence, 48 h; scaled: DMSO 0, geranylgeraniol control 100; rescue of ATP level, % at 7.49 µM; actives 0.78% (n = 330,000); AID 602340;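 active means mean ATP rescue above about 67%, or every replicate alone reaching that limit, limit read from the data, passing the limit was not always enough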;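 further: myotubes were challenged with 10 µM simvastatin during compound exposure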
# rRNA inh HTS – selective bacterial rRNA inhibition in E. coli | actives 1.6% (n = 350,000) | GFP signal change (wild-type ribosome), % (concentration not given with the values) | E. coli WT GFP vs humanized-ribosome RFP mutants, fluorescence, 24 h; active compounds read low; DMSO median 0, no signal -100 | AID 720706;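 active means significant combined selectivity score with lowered wild-type GFP, culture density cut under 30%, mutant RFP and density less affected; inactive means any of these conditions unmet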
# Cneo AK release – causes C. neoformans cell lysis; adenylate kinase release luminescence, 4 h; normalised: neutral wells 0, clomiphene wells 100; AID 651654; actives 0.2% (n = 360,000); lysis activity, % at 15 µM;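 active means mean lysis activity across replicates of at least 80%, whatever share of replicates individually reach that level; inactive means mean lysis activity below 80%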
#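 Schedule: static 4 h at 37 °C with compound, 1 h detection; system: C. neoformans cells; benchmarks: Clomiphene as positive control; buffer or medium: fresh YPD medium; measure: luminescence rise reflecting yeast cell lysis; measured by: luminescent adenylate kinase detection reagent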
# S100A4 inh HTS – S100A4-myosin IIA interaction inhibition. P26447. S100A4/TAMRA-MyoIIA peptide fluorescence polarization. inhibition, % at 10.7 µM. actives 0.14% (n = 360,000). AID 652163;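 active means mean inhibition of at least 70% across replicates, with every replicate also reaching that level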
# Target sequence (P26447 whole entry, looked up): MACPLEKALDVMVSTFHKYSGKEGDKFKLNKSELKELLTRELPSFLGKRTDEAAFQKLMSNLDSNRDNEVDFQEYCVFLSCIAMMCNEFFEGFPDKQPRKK
#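 Material: S100A4 monomer protein / Buffer or medium: 50 mM HEPES pH 7.2, 10 mM CaCl2, 100 mM KCl / Times: 5 min incubation before reading / Benchmarks: neutral control DMSO, positive control TFP / Reagent: labelled myosin peptide probe, 5 nM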
# PGC1a acetyl inh – modulators of PGC1a acetylation | U2OS PGC1a acetylation, AlphaScreen anti-acetyl-lysine; with virally co-expressed GCN5 acetyltransferase | inhibition, % at 15.6 µM | actives 0.17% (n = 350,000) | AID 651687;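 active means every replicate shows inhibition of at least 40%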;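 further: 0% = neutral control wells and 100% = positive control wells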
# An asterisk follows results filed as active; . = not tested or not shown; ! = a repeat was not active. Only some compounds are listed: those with a hit (about 3% of all), similar ones and a draw of the others.
SMILES,SIRT5 inh,Statin myotox sup,rRNA inh HTS,Cneo AK release,S100A4 inh HTS,PGC1a acetyl inh
C[C@H](CO)N1C[C@H](C)[C@H](CN(C)CC2CCCCC2)Oc2ncc(-c3ccc(F)cc3)cc2C1=O,2,-5,6,-2,-6,1
CC(C)C(=O)N1CCC1(C)C(=O)Nc1ccccc1OC(F)F (stereo not drawn),2,7,-2,0,-4,4
Cc1nn(-c2ccccc2)c(N)c1N=Nc1cccnc1,0,.,-22*,.,6,.
Cc1ccc(CNC(=O)C23CN(Cc4ccccc4)CC2C(c2ccc([N+](=O)[O-])cc2)=NO3)cc1 (stereo not drawn),1,92*,11,-1,-3,-7
C[C@H]1CN([C@@H](C)CO)S(=O)(=O)c2ccc(-c3ccc(F)cc3)cc2O[C@H]1CN(C)CC1CC1,-8,0,2,-1,-5,14
C[C@H]1CN([C@@H](C)CO)S(=O)(=O)c2ccc(C#Cc3ccc(F)cc3)cc2O[C@@H]1CN(C)S(=O)(=O)c1cn(C)cn1,3,74*,.,-2,10,3
C[C@@H]1CN([C@H](C)CO)C(=O)c2cc(NS(=O)(=O)c3ccc(Cl)cc3)ccc2O[C@@H](C)CCCCO[C@@H]1CN(C)Cc1ccc2c(c1)OCO2,19*!,.,5,-16,-5,5
COc1cc(/C=N/NC(=O)Cn2nnc3ccccc32)ccc1O,0,.,15,.,-5,.
COc1ccc(S(=O)(=O)Nc2ccc3c(c2)C(=O)N([C@@H](C)CO)C[C@@H](C)[C@@H](CN(C)C(=O)Nc2ccc(F)cc2)OCCCC[C@@H](C)O3)cc1,18*,8,-2,5,-6,3
CCOc1ccccc1CN1CCNC(=O)C1CC(=O)N(C)CCc1ccccn1 (stereo not drawn),-5,118*,2,2,5,2
COC1=C/C(=C/c2c(N)n3cc(C)sc3nc2=O)C=CC1=O,-1,.,-11,73,38,1
COC(=O)[C@@]12C[C@@H](CC(=O)NCc3ccccc3)C(=O)N(Cc3ccccc3)C1=CCC(C)(C)C2,36*,.,.,.,4,.
CCCn1cc(S(=O)(=O)c2ccc(C)cc2)c(=O)c2cc(OC)ccc21,1,5,2,-1,0,1
C[C@@H]1CCCCO[C@H](CN(C)C(=O)Nc2ccc(F)cc2)[C@@H](C)CN([C@H](C)CO)C(=O)c2cc(NC(=O)CCC(F)(F)F)ccc2O1,-3,.,1,-4,2,3
Cc1ccccc1S(=O)(=O)N(C)C[C@H]1OCc2ccccc2-c2c(n(C)c3ccccc23)C(=O)N([C@@H](C)CO)C[C@H]1C,.,20,3,-1,.,-10
CCCC(=O)Nc1ccc(Cl)c(NC(=S)NC(=O)c2ccco2)c1,.,.,-16*,.,-1,.
C[C@@H]1CN([C@@H](C)CO)C(=O)c2cc(-c3cncnc3)cnc2O[C@H]1CN(C)C(=O)CN1CCOCC1,4,1,6,105*,-5,14
C[C@@H]1CN([C@@H](C)CO)C(=O)c2cc(C#CCN(C)C)cnc2O[C@@H]1CN(C)Cc1ccccc1,-2,13,2,6,2,4
COc1cc(C(N)=O)ccc1OCc1ccccc1,.,117*,.,2,.,7
CN(C)CCOCCOc1ccc(Cl)cc1C(C)(C)C,3,.,-26,.,-5,.
Cc1ccc(S(=O)(=O)N2C[C@H]3n4c(=O)ccc(=O)n4C[C@H](OC(=O)NCc4ccco4)[C@@]3(O)C2)cc1,33*,-15,4,-3,9,-8
O=C1/C(=C\c2ccc(O)c(O)c2)SC(=S)N1Cc1ccccc1,-2,17,-20,-1,-5,6
COCCCNC(=S)Nc1ccc(OC(F)F)cc1C,.,-11,0,4,9,.
Cc1cccc(Oc2nccc(C(F)(F)F)c2C(=O)Nc2ccc(F)cc2F)c1,-2,2,14,.,-3,85*
C[C@@H]1CN([C@H](C)CO)C(=O)c2cc(NC(=O)CCCN(C)C)ccc2O[C@@H](C)CCCCO[C@H]1CN(C)Cc1ccc2c(c1)OCO2,-3,4,2,0,-10,0
Cc1ccc(NCCCn2cnc3c(OCc4ccccc4)ncnc32)cc1C,.,2,-21*,-1,9,-6
CCOCCCN1CN(S(=O)(=O)c2ccc(Cl)cc2)c2nc3ccccc3nc21,.,133*,.,0,.,2

# Screening results as filed in PubChem.
